# Hits are enriched below; roughly 3.5% of the tested compounds scored in any of these assays.
# RGS4 act: RGS4 potentiation or activation | HEK293 M3R/inducible RGS4, carbachol calcium flux Fluo4; active compounds read low | B-score at 10 µM | actives 0.92% (n = 310,000) | AID 463111;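 active = B-score of the integrated calcium signal more than 4 SD below the library mean, with starting fluorescence not abnormally high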;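 also: negative B-score means reduced calcium response which marks RGS4 activation or potentiation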
#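 Reagent: ECmax carbachol challenge; Test system: M3R-expressing HEK293 line, RGS4 induced by doxycycline; Schedule: overnight RGS4 induction, 30 min dye load 37 °C, 20 min compound RT; Detection: calcium dye Fluo4 fluorescence; Read-out: Agonist-evoked peak-minus-minimum fluorescence over baseline, integrated ratio, B score.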
# MrgX1 allo act: allosterically activates human MrgX1 receptor signaling | MrgX1-HEK293, Fluo-4 calcium flux, FDSS; active compounds read high | AID 588675 | B-score at 10 µM | actives 0.63% (n = 310,000);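 active = plate-corrected calcium response at least 3 library SD above typical, normal starting fluorescence, not activating the receptor alone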;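 also: compound read alongside a low EC10 to EC30 dose of BAM8-22 agonist; peak minus trough fluorescence over baseline measured at the second addition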
# Target sequence (Q96LB2 whole entry, looked up): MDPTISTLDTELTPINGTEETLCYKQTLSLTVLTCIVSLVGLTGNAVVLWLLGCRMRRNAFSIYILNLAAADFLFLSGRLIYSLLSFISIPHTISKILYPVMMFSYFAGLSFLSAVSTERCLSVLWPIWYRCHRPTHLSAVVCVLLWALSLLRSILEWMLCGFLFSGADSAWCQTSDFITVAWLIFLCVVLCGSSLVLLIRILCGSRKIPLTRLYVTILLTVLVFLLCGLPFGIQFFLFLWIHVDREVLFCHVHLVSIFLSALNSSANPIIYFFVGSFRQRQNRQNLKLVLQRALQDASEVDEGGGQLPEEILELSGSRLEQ
# RGS4 block: inhibitors of human RGS4. P49798. B-score at 10 µM. HEK293 M3R/RGS4 inducible, Fluo-4 calcium flux; active compounds read high; triggered by carbachol at its EC20. actives 0.45% (n = 310,000);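 active = B-score, a plate-corrected calcium signal, over three deviations above library mean, with baseline fluorescence within five deviations of library mean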;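 also: RGS4 expression induced by doxycycline in cells with stable M3 receptor; B-score is computed from the integrated fluorescence ratio over baseline after carbachol; higher B-score means a larger calcium signal and so more RGS4 inhibition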
# Target sequence (P49798 whole entry, looked up): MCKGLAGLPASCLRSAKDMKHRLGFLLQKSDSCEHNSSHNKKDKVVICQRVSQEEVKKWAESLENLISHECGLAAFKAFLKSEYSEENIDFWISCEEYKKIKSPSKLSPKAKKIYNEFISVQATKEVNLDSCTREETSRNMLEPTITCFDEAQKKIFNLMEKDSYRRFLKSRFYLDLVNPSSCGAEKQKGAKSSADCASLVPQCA
# MrgX1 ag: agonists of human MrgX1 receptor; MrgX1-HEK293 cells, Fluo-4 calcium fluorescence, agonist mode; active compounds read high; AID 588627; Q96LB2; B-score at 10 µM; actives 0.44% (n = 310,000);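 active = calcium response B-score plate-corrected fluorescence ratio at least 3 library SD, with starting fluorescence B-score inside 5 SD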
#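 Test system: HEK293 cells stably expressing human MrgX1 receptor; Input: fifteen thousand cells per well; Dosing: compound delivered in addition one of three; Schedule: overnight seeding, then 1 h dark dye loading; Technique: Fluo-4 NW calcium fluorescence; Measure: B-scored fluorescence response ratio; Controls: positive and negative controls per plate.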
# MrgX1 antag: blocks BAM8-22 activation of human MrgX1 receptor. Q96LB2. MRGX1-HEK293 calcium flux, Fluo-4, BAM8-22 antagonism; active compounds read low. B-score at 10 µM. actives 1.3% (n = 310,000). AID 588676;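 active = calcium-response B-score plate-corrected more than 3 library SD below zero, starting fluorescence within 5 deviations, no agonist response on first addition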;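 also: peak minus trough fluorescence over baseline after final BAM8-22 challenge near maximal dose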
# MrgX1 antag conf: human MrgX1 receptor antagonism, re-confirmation screen; AID 602420; remaining BAM8-22 calcium response % of control (active compounds read low), % at 10 µM; MrgX1-HEK293, BAM8-22 calcium flux, Fluo-4; active compounds read low; shares compounds with MrgX1 antag; actives 19% (n = 2,300);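 active = remaining agonist calcium response no higher than 100% minus 3 SD of agonist-only control wells, with starting fluorescence near control levels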;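 also: agonist BAM8-22 given at a near maximal EC90 to ECmax level; peak minus minimum fluorescence divided by baseline after agonist addition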
# HEK293 Ca flux: MrgX1 antagonist counter-screen hit in parental HEK293 cells. AID 624111. fluorescence ratio F(max-min)/F0 at 10 µM. Fluo-4 calcium fluorescence, FDSS. actives 2% (n = 4,000). shares compounds with MrgX1 antag;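 active = duplicate-averaged calcium fluorescence ratio at least three times the standard deviation of buffer wells, a nonspecific response in parental cells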
# HEK293 Ca counter: MrgX1 allosteric activator counter-screen hit in parental HEK293 cells. shares compounds with MrgX1 antag. parental HEK293 calcium flux, Fluo-4 fluorescence ratio; active compounds read high. fluorescence ratio F(max-min)/F0 at 10 µM. actives 0.4% (n = 4,000);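 active = calcium fluorescence ratio, averaged over duplicates, at least 3 SD of the buffer-well ratio, meaning a nonspecific response in receptor-free cells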;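 also: untransfected parental HEK293 lacking MrgX1 used as counterscreen for MrgX1 allosteric activators; fluorescence change taken during the second addition on a kinetic imager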
# HEK293 Ca cntr2: counter-screen for MrgX1 activators: effect in parental HEK293 cells. fluorescence ratio F(max-min)/F0 at 10 µM. actives 8.7% (n = 4,000). Fluo-4 calcium fluorescence (FDSS); active compounds read high. shares compounds with MrgX1 antag;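 active = calcium fluorescence ratio at least three times the spread of buffer wells, meaning a non-specific response in parental cells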
# Numbers stand for hits; . = inactive; / = no result given.
SMILES,RGS4 act,MrgX1 allo act,RGS4 block,MrgX1 ag,MrgX1 antag,MrgX1 antag conf,HEK293 Ca flux,HEK293 Ca counter,HEK293 Ca cntr2
O=C(CCCn1c(SCc2cccc(F)c2)nc2ccccc2c1=O)NCC1CCCO1 (stereo unspecified),.,.,.,.,-5.2,.,.,.,.
CC(C)Oc1ccc2c(c1)OC(c1ccccc1)(C(F)(F)F)NC2=O (stereo unspecified),.,.,.,.,-5.8,.,.,.,.
COc1ccc2[nH]c3c(c2c1)CCN1C(=O)N([C@@H](C)C(=O)NCc2ccccc2OC)C(=O)[C@]31C,.,.,.,.,.,/,/,/,/
Cc1ccc(S(=O)(=O)c2cc3c(=O)n4ccccc4nc3n(Cc3ccco3)c2=N)cc1,.,.,.,.,-4.6,76%,.,.,.
Cc1ccc(C)c(S(=O)(=O)N2CCN(C(=O)CSC(=S)N3CCCC3)CC2)c1,.,.,.,.,-5.26,.,.,.,.
O=C(COC(=O)C1CCN(c2ccc(C(F)(F)F)cn2)CC1)NCCc1ccccc1,.,.,.,.,.,/,/,/,/
CSCC[C@H](NC(=O)C1CCN(S(=O)(=O)c2ccccc2)CC1)C(=O)NC1CC1,.,.,.,.,.,/,/,/,/
Cc1cc(C)c(C#N)c(SCC(=O)Nc2ccc3c(c2)OCO3)n1,.,.,.,.,-6.9,.,.,.,.
COc1ccc(C(=O)NC(C(=O)NCC(=O)Nc2c(C)cccc2C)C(C)C)cc1 (stereo unspecified),.,.,.,.,.,/,/,/,/
CCOc1nc(Nc2ccc(OC)cc2)nc(OCC)n1,.,.,.,.,.,/,/,/,/
COc1ccccc1N1CCSC1C(N)=O (stereo unspecified),.,.,.,.,-7.1,.,.,.,.
COc1ccc(C(CNC(=O)C2CCN(S(=O)(=O)c3ccc(F)cc3)CC2)N(C)C)cc1 (stereo unspecified),.,.,.,.,.,/,/,/,/
Cc1ccc(-n2c(-c3ccc(Br)cc3)c[n+]3c2CCc2ccc4cccnc4c2-3)cc1,.,.,.,.,-10.9,18.7%,.,.,.
COc1ccccc1CNC(=O)COC(=O)C1CCN(c2ccc(C(F)(F)F)cn2)CC1,.,.,.,.,-7.6,.,.,.,.
Oc1ccc(C(=S)N2CCCCC2)cc1,.,.,.,.,-4.82,.,.,.,.
FC(F)(F)c1ccccc1NC(=S)N1CCN(Cc2ccc3c(c2)OCO3)CC1,.,.,.,.,-7.4,.,.,.,.
O=C(CCC(=O)OCC(=O)c1cccc([N+](=O)[O-])c1)Nc1cccc(Cl)c1Cl,.,.,.,.,.,/,/,/,/
Cc1ccc(S(=O)(=O)N2CCC(=O)N(C(COCc3cccc(C)c3)Cc3ccccc3)CC2)cc1 (stereo unspecified),.,.,.,.,.,/,/,/,/
COc1ccc(Cl)cc1C(=O)NCC(c1ccco1)N1CCCC1 (stereo unspecified),.,.,.,.,-5.17,.,.,.,.
CCOc1ccccc1-n1c(=S)sc2c(=O)n(-c3ccccc3)c(=S)[nH]c21,.,.,.,.,.,/,/,/,/
Cc1ccc(C(=O)Nc2nnc(NC(=S)Nc3ccccc3)s2)cc1,.,.,.,.,.,/,/,/,/
Cc1sc2ncnc(N/N=C/c3ccc(O)cc3)c2c1C,.,.,.,.,.,/,/,/,/
Cc1cccc(-n2ncc3c(NCCc4ccc(S(N)(=O)=O)cc4)ncnc32)c1,.,.,.,.,-5.47,82.4%,.,.,.
Cn1c(CCNC(=O)c2ccco2)nc2cc(NS(=O)(=O)c3ccccc3)ccc21,.,.,.,.,.,/,/,/,/
COc1cccc(-c2nn(-c3ccccc3)cc2CNC(C)Cn2cncn2)c1 (stereo unspecified),.,.,.,.,.,/,/,/,/
CC(=O)c1sc2nc(-c3cccs3)cc(C(F)(F)F)c2c1N,.,.,.,.,-10.2,.,.,.,.
O=C(N/N=C/c1c[nH]c2ccccc12)C1CC1(c1ccccc1)c1ccccc1 (stereo unspecified),.,.,.,.,.,/,/,/,/
CCc1nn2c(=O)c(S(=O)(=O)Nc3ccc(C(C)C)cc3)c(C)nc2s1,/,.,/,.,.,/,/,/,/

# Assay outcomes: PubChem BioAssay, Johns Hopkins Ion Channel Center
